From ChEMBL document CHEMBL2177098, “Synthesis and evaluation of novel ¹⁸F labeled 2-pyridinylbenzoxazole and 2-pyridinylbenzothiazole derivatives as ligands for positron emission tomography (PET) imaging of β-amyloid plaques” (J Med Chem, 2012)
pKi: −log10 of the molar value.

What was measured:
Lung [1] = assay: Drug uptake in ICR mouse lung at 370 kBq/100 ul, iv at 2 mins by gamma-counting analysis; type: ADME, organism-based; conditions: in vivo
How it was run: (§1)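 Male ICR mice (5 weeks, about 20 g) got 18F tracer in saline (370 KBq per 100 μL) via tail vein; n = 5 per time point, killed at 2, 10, 30, 60 min. Organs weighed and γ-counted; percent dose per gram wet tissue from comparison with diluted injectate aliquots.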

Spleen [2] = assay: Drug uptake in ICR mouse spleen at 370 kBq/100 ul, iv at 10 mins by gamma-counting analysis; type: ADME, organism-based; conditions: in vivo; how it was run: as §1
Intestine [3] = assay: Drug uptake in ICR mouse intestine assessed per organ at 370 kBq/100 ul, iv at 30 mins by gamma-counting analysis; type: ADME, organism-based; conditions: in vivo, 0.5 h
How it was run: (§2)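 Male ICR mice (5 weeks, about 20 g) got 18F tracer in saline (370 KBq per 100 μL) via tail vein; n = 5 per time point, killed at 2, 10, 30, 60 min. Organs removed and γ-counted against diluted injectate; expressed as % injected dose per organ.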

Brain [4] = assay: Drug uptake in wild type C57BL6 mouse brain at 370 KBq/100 ul after 1 hr by autoradiographic analysis; type: ADME, tissue-based; conditions: in vitro
How it was run: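 Paraffin brain sections from 12-month-old male control C57BL6 mice were deparaffinized through xylene and graded ethanol, then held in PBS (0.2 M, pH 7.4) for 30 min. They were incubated with the ¹⁸F tracer (370 KBq per 100 μL) for 1 h at room temperature. Sections were washed in 40% EtOH, rinsed with water for 1 min, dried, and exposed to a phosphor plate for 2 h. The same sections were then stained with thioflavin S.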

Heart [5] = assay: Drug uptake in ICR mouse heart at 370 kBq/100 ul, iv at 2 mins by gamma-counting analysis; type: ADME, organism-based; conditions: in vivo; how it was run: as §1
Blood [6] = assay: Drug uptake in ICR mouse blood at 370 kBq/100 ul, iv at 2 mins by gamma-counting analysis; type: ADME, organism-based; conditions: in vivo; how it was run: as §1
Blood [7] = assay: Drug uptake in ICR mouse blood at 370 kBq/100 ul, iv at 10 mins by gamma-counting analysis; type: ADME, organism-based; conditions: in vivo; how it was run: as §1
Heart [8] = assay: Drug uptake in ICR mouse heart at 370 kBq/100 ul, iv at 60 mins by gamma-counting analysis; type: ADME, organism-based; conditions: in vivo, 1 h; how it was run: as §1
Spleen [9] = assay: Drug uptake in ICR mouse spleen at 370 kBq/100 ul, iv at 30 mins by gamma-counting analysis; type: ADME, organism-based; conditions: in vivo, 0.5 h; how it was run: as §1
Liver [10] = assay: Drug uptake in ICR mouse liver at 370 kBq/100 ul, iv at 2 mins by gamma-counting analysis; type: ADME, organism-based; conditions: in vivo; how it was run: as §1
Brain [11] = assay: Drug uptake in healthy human brain at 370 KBq/100 ul after 1 hr by autoradiographic analysis; type: ADME, tissue-based; conditions: in vitro
Spleen [12] = assay: Drug uptake in ICR mouse spleen at 370 kBq/100 ul, iv at 2 mins by gamma-counting analysis; type: ADME, organism-based; conditions: in vivo; how it was run: as §1
[13] = n-Octanol-PBS buffer partition coefficient, log D of the compound at 1.5 MBq after 3 mins at pH 7.4; type: physicochemical
How it was run: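 The tracer was partitioned between n-octanol and PBS by vortexing for 3 min at room temperature, then centrifuged for 5 min at 3000 rpm. Samples of the octanol (50 μL) and aqueous (500 μL) layers were counted. log D is the log of the octanol/PBS counts-per-gram ratio. The octanol layer was repartitioned until values were consistent. Measured in triplicate and repeated three times.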

[14] = Displacement of [125I]-IMPY from amyloid beta (1 to 42) fibrils after 2 hrs by gamma-counting analysis
How it was run: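 Competition binding with aggregated Aβ1-42 fibrils and [125I]IMPY (60000−100000 cpm/100 μL) in 0.05% BSA (1 mL total); inhibitors 10⁻⁴−10^−8.5 M in ethanol. Incubated 37 °C for 2 h, then GF/B vacuum filtration with PBS (0.02 M, pH 7.4) washes and γ counting. Three repeats; IC50 converted to Ki by Cheng−Prusoff.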

Liver [15] = assay: Drug uptake in ICR mouse liver at 370 kBq/100 ul, iv at 30 mins by gamma-counting analysis; type: ADME, organism-based; conditions: in vivo, 0.5 h; how it was run: as §1
Bone [16] = assay: Drug uptake in ICR mouse bone at 370 kBq/100 ul, iv at 60 mins by gamma-counting analysis; type: ADME, organism-based, Bone element; conditions: in vivo, 1 h; how it was run: as §1
Lung [17] = assay: Drug uptake in ICR mouse lung at 370 kBq/100 ul, iv at 10 mins by gamma-counting analysis; type: ADME, organism-based; conditions: in vivo; how it was run: as §1
Heart [18] = assay: Drug uptake in ICR mouse heart at 370 kBq/100 ul, iv at 30 mins by gamma-counting analysis; type: ADME, organism-based; conditions: in vivo, 0.5 h; how it was run: as §1
Stomach [19] = assay: Drug uptake in ICR mouse stomach assessed per organ at 370 kBq/100 ul, iv at 60 mins by gamma-counting analysis; type: ADME, organism-based; conditions: in vivo, 1 h
How it was run: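 Normal male ICR mice (5 weeks, about 20 g) received the ¹⁸F tracer in saline (370 KBq per 100 μL) by tail-vein injection. Groups of n = 5 were killed at 2, 10, 30 and 60 min. Organs were removed, weighed and γ-counted against diluted aliquots of the injectate, giving % dose per gram. Stomach and intestine were expressed per organ. The brain ratio is 2 min/60 min uptake. Values are mean ± SD.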

[20] = Metabolic stability in mouse plasma at 1.85 MBq after 60 mins by HPLC analysis; type: ADME, cell-free; conditions: read-out: Stability
How it was run: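 Purified tracer (1.85 MBq) was incubated with 100 μL mouse plasma at 37 °C for 2, 10, 30 and 60 min. Read-out was the percentage of activity remaining as intact tracer.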

Intestine [21] = assay: Drug uptake in ICR mouse intestine assessed per organ at 370 kBq/100 ul, iv at 60 mins by gamma-counting analysis; type: ADME, organism-based; conditions: in vivo, 1 h; how it was run: as §2
Lung [22] = assay: Drug uptake in ICR mouse lung at 370 kBq/100 ul, iv at 60 mins by gamma-counting analysis; type: ADME, organism-based; conditions: in vivo, 1 h; how it was run: as §1
Intestine [23] = assay: Drug uptake in ICR mouse intestine assessed per organ at 370 kBq/100 ul, iv at 10 mins by gamma-counting analysis; type: ADME, organism-based; conditions: in vivo; how it was run: as §2
Brain [24] = assay: Drug uptake in wild type C57BL6 mouse brain at 19.2 MBq, iv after 30 mins by autoradiographic analysis; type: ADME, organism-based; conditions: in vivo, 0.5 h
Kidney [25] = assay: Drug uptake in ICR mouse kidney at 370 kBq/100 ul, iv at 10 mins by gamma-counting analysis; type: ADME, organism-based; conditions: in vivo; how it was run: as §1
Bone [26] = assay: Drug uptake in ICR mouse bone at 370 kBq/100 ul, iv at 2 mins by gamma-counting analysis; type: ADME, organism-based, Bone element; conditions: in vivo; how it was run: as §1
Stomach [27] = assay: Drug uptake in ICR mouse stomach assessed per organ at 370 kBq/100 ul, iv at 2 mins by gamma-counting analysis; type: ADME, organism-based; conditions: in vivo; how it was run: as §2
Kidney [28] = assay: Drug uptake in ICR mouse kidney at 370 kBq/100 ul, iv at 60 mins by gamma-counting analysis; type: ADME, organism-based; conditions: in vivo, 1 h; how it was run: as §1
Lung [29] = assay: Drug uptake in ICR mouse lung at 370 kBq/100 ul, iv at 30 mins by gamma-counting analysis; type: ADME, organism-based; conditions: in vivo, 0.5 h; how it was run: as §1
[30] = Chemical stability of the compound in saline solution after 6 hrs; type: physicochemical; conditions: buffer
How it was run: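 Tracer kept in saline solution at room temperature, and stability followed during storage for up to 6 h.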

Stomach [31] = assay: Drug uptake in ICR mouse stomach assessed per organ at 370 kBq/100 ul, iv at 10 mins by gamma-counting analysis; type: ADME, organism-based; conditions: in vivo; how it was run: as §2
Kidney [32] = assay: Drug uptake in ICR mouse kidney at 370 kBq/100 ul, iv at 30 mins by gamma-counting analysis; type: ADME, organism-based; conditions: in vivo, 0.5 h; how it was run: as §1
Spleen [33] = assay: Drug uptake in ICR mouse spleen at 370 kBq/100 ul, iv at 60 mins by gamma-counting analysis; type: ADME, organism-based; conditions: in vivo, 1 h; how it was run: as §1

CNc1ccc(-c2nc3cc(OCC[18F])ccc3o2)cn1
Drug uptake (Lung [1]): 4.14 % ID/g
Drug uptake (Spleen [2]): 2.13 % ID/g
Drug uptake (Intestine [3]): 33.66 %ID
Drug uptake (Brain [4]): Not Active
Drug uptake (Heart [5]): 4.66 % ID/g
Drug uptake (Blood [6]): 3.36 % ID/g
Drug uptake (Blood [7]): 2.55 % ID/g
Drug uptake (Heart [8]): 2.05 % ID/g
Drug uptake (Spleen [9]): 1.63 % ID/g
Drug uptake (Liver [10]): 10.48 % ID/g
Drug uptake (Brain [11]): Not Active
Drug uptake (Spleen [12]): 3.32 % ID/g
logD at 0.05 h [13]: 3.52
pKi [14]: 8.10
Drug uptake (Liver [15]): 3.95 % ID/g
Drug uptake (Bone [16]): 2.37 % ID/g
Drug uptake (Lung [17]): 2.8 % ID/g
Drug uptake (Heart [18]): 1.84 % ID/g
Drug uptake (Stomach [19]): 3.89 %ID
remaining at 1 h, 1.85 MBq [20]: > 95%
Drug uptake (Intestine [21]): 39.05 %ID
Drug uptake (Lung [22]): 2.57 % ID/g
Drug uptake (Intestine [23]): 19.61 %ID
Drug uptake (Brain [24]): Not Active
Drug uptake (Kidney [25]): 3.52 % ID/g
Drug uptake (Bone [26]): 1.18 % ID/g
Drug uptake (Stomach [27]): 3.24 %ID
Drug uptake (Kidney [28]): 3.04 % ID/g
Drug uptake (Lung [29]): 2.29 % ID/g
Stability [30]: Stable
Drug uptake (Stomach [31]): 5.59 %ID
Drug uptake (Kidney [32]): 2.17 % ID/g
Drug uptake (Spleen [33]): 1.64 % ID/g
